These results are taken from ChEMBL document CHEMBL4052730, “Synthesis and evaluation of (E)-2-(5-phenylpent-2-en-4-ynamido)cyclohex-1-ene-1-carboxylate derivatives as HCA2 receptor agonists” (Bioorg Med Chem, 2017).

The structures appear in SMILES notation.

As usually defined, the IC50 is the concentration that inhibits the measured activity by half. The term EC50 denotes the concentration giving half of the maximal effect. By Emax is commonly meant the greatest response seen or fitted, relative to the assay's reference.

Assay [1] concerns the target T1, Hydroxycarboxylic acid receptor 2 (Homo sapiens, UniProt Q8TDS4). The assay is described as follows: Displacement of [5,6-3H]-nicotinic acid from recombinant human HCA2 receptor expressed in Flp-IN HEK cell membranes after 2 hrs by microbeta counting method. The procedure, abridged: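 Membranes from human HCA2-expressing Flp-In-293 cells were prepared by acoustic disruption in TE buffer (pH 7.6) and centrifugation at 21,000g. They were used at 25 µg/well in 50 mM Tris-HCl, 1 mM MgCl2, 0.02% CHAPS, pH 7.6, without BSA. Competition with 20 nM [5,6-3H]-nicotinic acid ran 2 h at room temperature, followed by GF/B filtration and scintillation counting. Duplicates, repeated three times.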

Assay [2] deals with T1, Hydroxycarboxylic acid receptor 2. The assay is described as follows: Agonist activity at recombinant human HCA2 receptor expressed in Flp-IN HEK cells assessed as reduction in forskolin-stimulated cAMP accumulation measured after 30 mins. Type of assay: functional, cell-based. An outline of the steps: (§1)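 Flp-In-293 cells stably expressing recombinant human HCA2, 12,000 cells/well, treated with compounds plus 3 µM forskolin for 30 min in PBS containing 0.5 mM IBMX, without BSA. Read-out is reduction of forskolin-stimulated cAMP, reported as EC50 and as maximal inhibition (%). Mean ± SD of at least three experiments, each in duplicate.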
On the technique in general: cAMP levels reflect the balance of adenylyl cyclase and phosphodiesterase activity.

For assay [3] the target is unchanged. The assay is described as follows: Agonist activity at recombinant human HCA2 receptor expressed in Flp-IN HEK cells assessed as reduction in forskolin-stimulated cAMP accumulation measured after 30 mins relative to control. Type of assay: functional, cell-based. An outline of the steps:
as §1

T1 sequence (Q8TDS4 whole entry): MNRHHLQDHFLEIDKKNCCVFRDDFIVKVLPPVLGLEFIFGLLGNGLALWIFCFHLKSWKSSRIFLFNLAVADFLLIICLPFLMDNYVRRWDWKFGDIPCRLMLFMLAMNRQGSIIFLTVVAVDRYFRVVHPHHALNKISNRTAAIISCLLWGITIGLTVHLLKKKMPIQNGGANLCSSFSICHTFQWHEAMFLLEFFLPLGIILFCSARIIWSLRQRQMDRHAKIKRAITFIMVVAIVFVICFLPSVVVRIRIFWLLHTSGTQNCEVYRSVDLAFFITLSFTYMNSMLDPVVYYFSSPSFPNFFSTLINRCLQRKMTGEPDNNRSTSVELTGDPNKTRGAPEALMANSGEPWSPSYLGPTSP

Regarding `O=C(CCC#Cc1ccc(O)cc1Cl)NC1=C(C(=O)O)CCCC1`, in assay [1], the IC50 amounted to 76 nM. Moreover, in assay [2], the EC50 stood at 90 nM. Further, in assay [3], the Emax is 94%.

With `O=C(/C=C/C#Cc1ccc(O)cc1)NC1=C(C(=O)O)CCCC1`, in assay [1], the IC50 was determined as 25 nM. Further, the EC50 in assay [2] was 130 nM. Besides, in assay [3], the Emax was 97%.

With `O=C(/C=C/C#Cc1cccc(O)c1)NC1=C(C(=O)O)CCCC1`, the IC50 in assay [1] turned out to be 383 nM. Further, in assay [2], the EC50 was 390 nM. The Emax in assay [3] was determined as 92%.

Take `O=C(CCc1ccc(-c2cccc(O)c2)cc1)NC1=C(C(=O)O)CCCC1`: the IC50 in assay [1] is 32 nM. Further, in assay [2], the half-maximal effective concentration (EC50) was 230 nM. Also, the Emax in assay [3] amounted to 96%.

As for `O=C(/C=C/CCc1ccccc1)NC1=C(C(=O)O)CCCC1`, the IC50 in assay [1] was determined as 2830 nM. Also, in assay [2], the EC50 stood at 19600 nM. Also, the Emax in assay [3] came to 70%.

Regarding `O=C(CCc1ccc(-c2ccc(O)cc2F)cc1)NC1=C(C(=O)O)CCCC1`, the IC50 in assay [1] stood at 58 nM. For the same molecule, the 50% effective concentration (EC50) in assay [2] stood at 260 nM. The Emax in assay [3] is 99%.

As for `O=C(/C=C/C#Cc1ccccc1Cl)NC1=C(C(=O)O)CCCC1`, in assay [1], the IC50 came out at 88 nM. The EC50 in assay [2] is 270 nM. For the same molecule, the Emax in assay [3] amounted to 88%.

Regarding `O=C(/C=C/C#Cc1ccccc1)NC1=C(C(=O)O)CCCC1`, in assay [1], the IC50 came out at 327 nM. In addition, in assay [2], the EC50 came to 1010 nM. Moreover, the Emax in assay [3] was 79%.

Turning to `O=C(CCC#Cc1ccc(O)cc1F)NC1=C(C(=O)O)CCCC1`, in assay [1], the IC50 turned out to be 28 nM. Moreover, the EC50 in assay [2] was found to be 80 nM. Also, the Emax in assay [3] worked out at 93%.

For the molecule `O=C(CCC#Cc1ccccc1Cl)NC1=C(C(=O)O)CCCC1`, the IC50 in assay [1] came to 56 nM. In addition, in assay [2], the EC50 turned out to be 190 nM. The Emax in assay [3] stood at 95%.

Take `O=C(CCc1ccc(-c2ccc(O)cc2)cc1)NC1=C(C(=O)O)CCCC1`: in assay [1], the IC50 worked out at 21 nM. The EC50 in assay [2] was found to be 70 nM. Besides, in assay [3], the Emax is 92%.

Regarding `O=C(/C=C/C#Cc1ccccc1F)NC1=C(C(=O)O)CCCC1`, the IC50 in assay [1] worked out at 16 nM. Further, in assay [2], the EC50 was found to be 450 nM. For the same molecule, the Emax in assay [3] turned out to be 84%.

For the molecule `O=C(CCC#Cc1ccc(O)cc1)NC1=C(C(=O)O)CCCC1`, the concentration for half-maximal inhibition (IC50) in assay [1] turned out to be 13 nM. Also, the EC50 in assay [2] was determined as 160 nM. Also, the Emax in assay [3] is 91%.

Regarding `O=C(CCc1ccc(-c2ccccc2F)cc1)NC1=C(C(=O)O)CCCC1`, in assay [1], the IC50 is 282 nM. For the same molecule, in assay [2], the EC50 turned out to be 190 nM. Besides, in assay [3], the Emax amounted to 97%.

For the molecule `O=C(CCC#Cc1ccc(F)cc1)NC1=C(C(=O)O)CCCC1`, the IC50 in assay [1] was 291 nM. Moreover, in assay [2], the 50% effective concentration (EC50) amounted to 630 nM. Besides, the Emax in assay [3] was found to be 99%.

`O=C(CCC#Cc1cccc(O)c1)NC1=C(C(=O)O)CCCC1`: the IC50 in assay [1] is 138 nM. For the same molecule, the EC50 in assay [2] was 2980 nM. Moreover, in assay [3], the Emax is 89%.

`O=C(/C=C/C#Cc1ccc(O)cc1F)NC1=C(C(=O)O)CCCC1`: in assay [1], the IC50 came out at 331 nM. In addition, the EC50 in assay [2] was 110 nM. Also, the Emax in assay [3] turned out to be 96%.

`O=C(CCc1ccc(-c2ccccc2Cl)cc1)NC1=C(C(=O)O)CCCC1`: the IC50 in assay [1] stood at 75 nM. Also, the concentration for a half-maximal effect (EC50) in assay [2] was 130 nM. Further, in assay [3], the Emax stood at 92%.

In the case of `O=C(/C=C/C#Cc1ccccc1O)NC1=C(C(=O)O)CCCC1`, the IC50 in assay [1] turned out to be 37 nM. Besides, the EC50 in assay [2] worked out at 250 nM. In assay [3], the Emax is 78%.

With `O=C(CCc1ccc(-c2ccccc2O)cc1)NC1=C(C(=O)O)CCCC1`, the IC50 in assay [1] is 40 nM. Moreover, the EC50 in assay [2] was 410 nM. In assay [3], the Emax is 90%.

On to `O=C(CCC#Cc1ccc(C(=O)O)cc1)NC1=C(C(=O)O)CCCC1`, for which the IC50 in assay [1] worked out at 3620 nM. For the same molecule, in assay [2], the EC50 worked out at 5610 nM. In addition, in assay [3], the Emax came out at 74%.

For the molecule `O=C(CCC#Cc1ccc(O)cn1)NC1=C(C(=O)O)CCCC1`, the half-inhibitory concentration (IC50) in assay [1] is 665 nM. Further, the concentration giving a half-maximal response (EC50) in assay [2] amounted to 3370 nM. For the same molecule, the Emax in assay [3] is 91%.

Regarding `O=C(CCC#Cc1ccccc1F)NC1=C(C(=O)O)CCCC1`, the IC50 in assay [1] was found to be 67 nM. In assay [2], the concentration giving a half-maximal response (EC50) is 360 nM. Also, the maximal effect (Emax) in assay [3] is 90%.

Take `O=C(CCC#Cc1ccccc1O)NC1=C(C(=O)O)CCCC1`: in assay [1], the IC50 amounted to 229 nM. In assay [2], the concentration for a half-maximal effect (EC50) was 720 nM. In addition, the Emax in assay [3] was found to be 93%.
